In brackets after ≈: the same amount, converted by molar mass. Residues, ends and D or L forms follow the SMILES beside them. *: point of attachment. X1 = Cc1cc2nc(-c3ccc(O)c(C(=O)*)c3)[nH]c2cc1C
Columns and labels:
Staphylococcus aureus [1] = assay: Antibacterial activity against Staphylococcus aureus NCIM 2079 after 18 hrs by disc diffusion method; assay type: functional
Summary of the method: (§1)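 Modified Kirby-Bauer disc diffusion. Plates inoculated with spore suspension (about 6 × 10⁴ spores mL^-1). Sterile 6 mm paper discs carried test samples at 10 mg mL^-1; ciprofloxacin disc as reference, DMF disc as negative control. Plates held 18 h at 37 °C. Inhibition zone diameters (mm) averaged over triplicate sets.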

[2] = Growth inhibition of EAC cells after 3 hrs; assay type: functional; settings: Mus musculus, Ehrlich
Summary of the method: (§2)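 DLA and EAC cells passaged intraperitoneally in albino mice, harvested after 15–20 days and adjusted to 1 × 10⁶ cells/mL. Dilutions in Dulbecco's medium (500–31.25, some down to 3.91 µg/mL; 5-FU reference) mixed 1:1 with cells and held 3 h at 37 °C. Trypan blue exclusion gave % growth inhibition; CTC50 by graphical extrapolation.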

[3] = Growth inhibition of DLA cells at 3.91 ug/mL after 3 hrs; assay type: functional; settings: Mus musculus; summary of the method: as §2
Escherichia coli [4] = assay: Antibacterial activity against Escherichia coli NCIM 2065 after 18 hrs by tube dilution method; assay type: functional; settings: NCIM 2065, 18 h
[5] = Growth inhibition of DLA cells at 31.25 ug/mL after 3 hrs; assay type: functional; settings: Mus musculus; summary of the method: as §2
Microsporum audouinii [6] = assay: Antifungal activity against Microsporum audouinii MUCC 545 after 48 hrs by tube dilution method; assay type: functional
Summary of the method: (§3)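 Tube dilution MIC as for bacteria (seven concentrations, 200–3.1 […]), with DMSO in place of DMF. Tubes inoculated with fungal culture and incubated 48 h at 37 °C. MIC read from presence or absence of growth.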

Trichophyton benhamiae [7] = assay: Antifungal activity against Trichophyton mentagrophytes MUCC 665 after 48 hrs by tube dilution method; assay type: functional, Arthroderma benhamiae; summary of the method: as §3
[8] = Growth inhibition of EAC cells at 15.63 ug/mL after 3 hrs; assay type: functional; settings: Mus musculus, Ehrlich; summary of the method: as §2
[9] = Growth inhibition of EAC cells at 7.81 ug/mL after 3 hrs; assay type: functional; settings: Mus musculus, Ehrlich; summary of the method: as §2
Bacillus subtilis [10] = assay: Antibacterial activity against Bacillus subtilis NCIM 2063 after 18 hrs by tube dilution method; assay type: functional; settings: NCIM 2063, 18 h
Summary of the method: (§4)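 Tube dilution MIC. Stock diluted in sterile broth to seven concentrations from 200 to 3.1 […]. Each tube inoculated with one loopful of test bacterium and incubated 18 h at 37 °C. MIC read from presence or absence of growth.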

[11] = Growth inhibition of DLA cells at 62.5 ug/mL after 3 hrs; assay type: functional; settings: Mus musculus; summary of the method: as §2
[12] = Growth inhibition of DLA cells after 3 hrs; assay type: functional; settings: Mus musculus; summary of the method: as §2
[13] = Anthelmintic activity against Megascoplex konkanensis ICARBC 211 assessed as mean paralyzing time; assay type: functional
Summary of the method: (§5)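 Earthworms exposed to test suspensions at 2 mg mL^-1 (0.2% w/v), made by triturating compound with Tween 80 (0.5%) and distilled water, then mechanically stirred 30 min. Mebendazole suspension prepared alike as reference. Paralysis and death times recorded; death confirmed by no movement in 50 °C water. Means from triplicate sets.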

Microsporum audouinii [14] = assay: Antifungal activity against Microsporum audouinii MUCC 545 after 48 hrs by disc diffusion method; assay type: functional
Summary of the method: (§6)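 Agar well diffusion on plates inoculated with spore suspension in normal saline from cultures on Sabouraud's broth. Wells punched and loaded with test samples or griseofulvin at 10 mg mL^-1, with DMSO as negative control. Incubated 48 h at 37 °C.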

Eudrilus [15] = assay: Anthelmintic activity against Eudrilus sp. assessed as mean death time; assay type: functional
Summary of the method: (§7)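 Earthworms exposed to test suspensions at 2 mg mL−1, prepared by triturating compound with Tween 80 (0.5%) and distilled water, stirring 30 min, then diluting to 0.2% w/v. Mebendazole suspension was made the same way. Death was confirmed by moving worms into 50 °C warm water and looking for movement. Mean death time (min) taken from triplicate sets.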

[16] = Growth inhibition of EAC cells at 31.25 ug/mL after 3 hrs; assay type: functional; settings: Mus musculus, Ehrlich; summary of the method: as §2
Aspergillus niger = assay: Antifungal activity against Aspergillus niger MUCC 177 after 48 hrs by disc diffusion method; assay type: functional; summary of the method: as §6
[17] = Growth inhibition of EAC cells at 62.5 ug/mL after 3 hrs; assay type: functional; settings: Mus musculus, Ehrlich; summary of the method: as §2
Pontoscolex corethrurus [18] = assay: Anthelmintic activity against Pontoscolex corethrurus ICARBC 408 assessed as mean death time; assay type: functional; summary of the method: as §7
Trichophyton benhamiae [19] = assay: Antifungal activity against Trichophyton mentagrophytes MUCC 665 after 48 hrs by disc diffusion method; assay type: functional, Arthroderma benhamiae; summary of the method: as §6
Pseudomonas aeruginosa [20] = assay: Antibacterial activity against Pseudomonas aeruginosa NCIM 2034 after 18 hrs by disc diffusion method; assay type: functional; summary of the method: as §1
Candida albicans [21] = assay: Antifungal activity against Candida albicans MUCC 29 after 48 hrs by disc diffusion method; assay type: functional; summary of the method: as §6
Bacillus subtilis [22] = assay: Antibacterial activity against Bacillus subtilis NCIM 2063 after 18 hrs by disc diffusion method; assay type: functional; summary of the method: as §1
Candida albicans [23] = assay: Antifungal activity against Candida albicans MUCC 29 after 48 hrs by tube dilution method; assay type: functional; summary of the method: as §3
Staphylococcus aureus [24] = assay: Antibacterial activity against Staphylococcus aureus NCIM 2079 after 18 hrs by tube dilution method; assay type: functional; settings: NCIM 2079, 18 h; summary of the method: as §4
Eudrilus [25] = assay: Anthelmintic activity against Eudrilus sp. assessed as mean paralyzing time; assay type: functional; summary of the method: as §5
[26] = Growth inhibition of EAC cells at 3.91 ug/mL after 3 hrs; assay type: functional; settings: Mus musculus, Ehrlich; summary of the method: as §2
Pseudomonas aeruginosa [27] = assay: Antibacterial activity against Pseudomonas aeruginosa NCIM 2034 after 18 hrs by tube dilution method; assay type: functional; settings: NCIM 2034, 18 h; summary of the method: as §4
[28] = Anthelmintic activity against Megascoplex konkanensis ICARBC 211 assessed as mean death time; assay type: functional; summary of the method: as §5
[29] = Growth inhibition of DLA cells at 7.81 ug/mL after 3 hrs; assay type: functional; settings: Mus musculus; summary of the method: as §2
Escherichia coli [30] = assay: Antibacterial activity against Escherichia coli NCIM 2065 after 18 hrs by disc diffusion method; assay type: functional; summary of the method: as §1
[31] = Growth inhibition of DLA cells at 15.63 ug/mL after 3 hrs; assay type: functional; settings: Mus musculus; summary of the method: as §2
Pontoscolex corethrurus [32] = assay: Anthelmintic activity against Pontoscolex corethrurus ICARBC 408 assessed as mean paralyzing time; assay type: functional; summary of the method: as §5
[33] = Growth inhibition of DLA cells at 500 ug/mL after 3 hrs; assay type: functional; settings: Mus musculus; summary of the method: as §2
[34] = Growth inhibition of DLA cells at 125 ug/mL after 3 hrs; assay type: functional; settings: Mus musculus; summary of the method: as §2
[35] = Growth inhibition of EAC cells at 125 ug/mL after 3 hrs; assay type: functional; settings: Mus musculus, Ehrlich; summary of the method: as §2
[36] = Growth inhibition of EAC cells at 500 ug/mL after 3 hrs; assay type: functional; settings: Mus musculus, Ehrlich; summary of the method: as §2
[37] = Growth inhibition of DLA cells at 250 ug/mL after 3 hrs; assay type: functional; settings: Mus musculus; summary of the method: as §2
[38] = Growth inhibition of EAC cells at 250 ug/mL after 3 hrs; assay type: functional; settings: Mus musculus, Ehrlich; summary of the method: as §2

SMILES	inhibition zone (IZ) (Staphylococcus aureus [1]) [mm]	CC50 [2] [µM]	MIC (Escherichia coli [4]) [µg/mL]	inhibition at 31.25 µg/mL [5] [%]	MIC (Microsporum audouinii [6]) [µg/mL]	MIC (Trichophyton benhamiae [7]) [µg/mL]	MIC (Bacillus subtilis [10]) [µg/mL]	inhibition at 62.5 µg/mL [11] [%]	CC50 [12] [µM]	TIME [13] [h]	inhibition zone (IZ) (Microsporum audouinii [14]) [mm]	Time (Eudrilus [15]) [min]	inhibition at 31.25 µg/mL [16] [%]	inhibition zone (IZ) (Aspergillus niger) [mm]	inhibition at 62.5 µg/mL [17] [%]	Time (Pontoscolex corethrurus [18]) [min]	inhibition zone (IZ) (Trichophyton benhamiae [19]) [mm]	inhibition zone (IZ) (Pseudomonas aeruginosa [20]) [mm]	inhibition zone (IZ) (Candida albicans [21]) [mm]	inhibition zone (IZ) (Bacillus subtilis [22]) [mm]	further results
COC(=O)[C@H](Cc1cnc[nH]1)NC(=O)CNC(=O)[C@H](Cc1c[nH]c2ccccc12)NC(=O)CNC(=O)c1cc(-c2nc3cc(C)c(C)cc3[nH]2)ccc1O (X1-GWGH-OMe)	9	18.9	12.5 (≈ 17 µM)	86.8	6 (≈ 8.18 µM)	6 (≈ 8.18 µM)	6 (≈ 8.18 µM)	100	15.3	0.157	10	20.94	71.4	15	100	26.21	15	23	17	12	inhibition at 3.91 µg/mL [3]: 26.3%; inhibition at 15.63 µg/mL [8]: 53.6%; inhibition at 7.81 µg/mL [9]: 35.7%; MIC (Candida albicans [23]): 6 µg/mL (≈ 8.18 µM); MIC (Staphylococcus aureus [24]): 12.5 µg/mL (≈ 17 µM); Time (Eudrilus [25]): 11.06 min; inhibition at 3.91 µg/mL [26]: 7.14%; MIC (Pseudomonas aeruginosa [27]): 6 µg/mL (≈ 8.18 µM); TIME [28]: 0.291 h; inhibition at 7.81 µg/mL [29]: 44.7%; inhibition zone (IZ) (Escherichia coli [30]): 17 mm; inhibition at 15.63 µg/mL [31]: 55.3%; Time (Pontoscolex corethrurus [32]): 14.34 min
Cc1cc2nc(-c3c(I)cc(C(=O)N[C@@H](Cc4cnc[nH]4)C(=O)N4CCC[C@H]4C(=O)O)cc3I)[nH]c2cc1C	13	> 665	12.5 (≈ 16.6 µM)	13.2	25 (≈ 33.2 µM)	6 (≈ 7.98 µM)	6 (≈ 7.98 µM)	28.9	583	0.228	10	23.86	7.14	14	10.7	29.33	13	27	25	16	inhibition at 500 µg/mL [33]: 52.6%; inhibition at 125 µg/mL [34]: 34.2%; MIC (Candida albicans [23]): 6 µg/mL (≈ 7.98 µM); inhibition at 125 µg/mL [35]: 10.7%; MIC (Staphylococcus aureus [24]): 12.5 µg/mL (≈ 16.6 µM); Time (Eudrilus [25]): 13.37 min; MIC (Pseudomonas aeruginosa [27]): 6 µg/mL (≈ 7.98 µM); TIME [28]: 0.373 h; inhibition at 500 µg/mL [36]: 35.7%; inhibition zone (IZ) (Escherichia coli [30]): 18 mm; inhibition at 250 µg/mL [37]: 42.1%; Time (Pontoscolex corethrurus [32]): 17.38 min; inhibition at 250 µg/mL [38]: 28.6%
C[C@H](NC(=O)[C@@H]1CCCN1C(=O)c1cc(-c2nc3ccc([N+](=O)[O-])cc3[nH]2)ccc1O)C(=O)O	9	> 1070	12.5 (≈ 26.7 µM)	7.89	6 (≈ 12.8 µM)	6 (≈ 12.8 µM)	12.5 (≈ 26.7 µM)	18.4	> 1070	0.436	12	35.69	7.14	16	7.14	43.55	17	28	22	13	inhibition at 500 µg/mL [33]: 34.2%; inhibition at 125 µg/mL [34]: 21%; MIC (Candida albicans [23]): 6 µg/mL (≈ 12.8 µM); inhibition at 125 µg/mL [35]: 14.3%; MIC (Staphylococcus aureus [24]): 25 µg/mL (≈ 53.5 µM); Time (Eudrilus [25]): 27.12 min; MIC (Pseudomonas aeruginosa [27]): 6 µg/mL (≈ 12.8 µM); TIME [28]: 0.585 h; inhibition at 500 µg/mL [36]: 25%; inhibition zone (IZ) (Escherichia coli [30]): 18 mm; inhibition at 250 µg/mL [37]: 26.3%; Time (Pontoscolex corethrurus [32]): 31.9 min; inhibition at 250 µg/mL [38]: 17.9%
COC(=O)[C@H](Cc1cnc[nH]1)NC(=O)[C@H](Cc1cnc[nH]1)NC(=O)c1cc(-c2nc3cc(C)c(C)cc3[nH]2)ccc1O	11	> 877	12.5 (≈ 21.9 µM)	7.89	6 (≈ 10.5 µM)	6 (≈ 10.5 µM)	6 (≈ 10.5 µM)	15.8	> 877	0.175	11	21.78	3.57	17	7.14	23.75	15	21	20	13	inhibition at 500 µg/mL [33]: 36.8%; inhibition at 125 µg/mL [34]: 21%; MIC (Candida albicans [23]): 6 µg/mL (≈ 10.5 µM); inhibition at 125 µg/mL [35]: 7.14%; MIC (Staphylococcus aureus [24]): 12.5 µg/mL (≈ 21.9 µM); Time (Eudrilus [25]): 10.38 min; MIC (Pseudomonas aeruginosa [27]): 6 µg/mL (≈ 10.5 µM); TIME [28]: 0.305 h; inhibition at 500 µg/mL [36]: 21.4%; inhibition zone (IZ) (Escherichia coli [30]): 17 mm; inhibition at 250 µg/mL [37]: 31.6%; Time (Pontoscolex corethrurus [32]): 12.22 min; inhibition at 250 µg/mL [38]: 14.3%
